One test has as its system A549. The test can be described thus: Cytotoxicity against human A549 cells after 72 hrs by SRB assay. It is filed as functional, cell-based. The note with it: A549, 72 h. Put shortly:
(§1)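 Ditartrate salts tested. ATCC cells seeded at 6000/well, attached overnight, then exposed in triplicate to graded concentrations at 37 °C for 72 h. Fixed with 10% trichloroacetic acid for 60 min at 4 °C, stained with 0.4% w/v SRB in 1% acetic acid for 15 min, dye solubilised in Tris buffer, A515 read. IC50 for 50% growth inhibition by Logit method. Anhydrovinblastine as positive control.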
(In general: The SRB assay estimates cell density from bound dye.)

Another test has as its system HeLa. The test can be described thus: Cytotoxicity against human HeLa cells after 72 hrs by SRB assay. It is filed as functional, cell-based. Put shortly:
as §1

The results in this text go back to ChEMBL document CHEMBL1140087, “Synthesis and structure-activity relationship studies of cytotoxic ester and ether anhydrovinblastine derivatives” (J Nat Prod, 2008).

The term IC50 denotes the concentration that gives 50% inhibition. High values mean weaker potency in that assay, low ones greater potency in that assay. On to `C=CCOC[C@@]1(O)[C@H](OC(C)=O)[C@]2(CC)C=CCN3CC[C@@]4(c5cc([C@@]6(C(=O)OC)C[C@@H]7C=C(CC)CN(CCc8c6[nH]c6ccccc86)C7)c(OC)cc5N(C)[C@@H]14)[C@@H]32`, for which the IC50 in the test on A549 was 124 nM; in the test with HeLa, 162 nM.
Regarding `CCC1=C[C@@H]2CN(CCc3c([nH]c4ccccc34)[C@@](C(=O)OC)(c3cc4c(cc3OC)N(C)[C@H]3[C@@](O)(COCc5ccc(OC)cc5)[C@H](OC(C)=O)[C@]5(CC)C=CCN6CC[C@]43[C@@H]65)C2)C1`, the IC50 in the test on A549 is 702 nM; in the test with HeLa, 409 nM.
Regarding `CCC1=C[C@@H]2CN(CCc3c([nH]c4ccccc34)[C@@](C(=O)OC)(c3cc4c(cc3OC)N(C)[C@H]3[C@@](O)(COC(=O)C5CC5)[C@H](OC(C)=O)[C@]5(CC)C=CCN6CC[C@]43[C@@H]65)C2)C1`, the IC50 with A549 was 47.9 nM; with HeLa it was 38.1 nM.
For `CCCCOC[C@@]1(O)[C@H](OC(C)=O)[C@]2(CC)C=CCN3CC[C@@]4(c5cc([C@@]6(C(=O)OC)C[C@@H]7C=C(CC)CN(CCc8c6[nH]c6ccccc86)C7)c(OC)cc5N(C)[C@@H]14)[C@@H]32`, in that order: 422 nM and 422 nM.
For `CCC1=C[C@@H]2CN(CCc3c([nH]c4ccccc34)[C@@](C(=O)OC)(c3cc4c(cc3OC)N(C)[C@H]3[C@@](O)(COC(=O)Cc5ccccc5)[C@H](OC(C)=O)[C@]5(CC)C=CCN6CC[C@]43[C@@H]65)C2)C1`, in that order: 67.4 nM and 272 nM.
Take `CCC1=C[C@@H]2CN(CCc3c([nH]c4ccccc34)[C@@](C(=O)OC)(c3cc4c(cc3OC)N(C)[C@H]3[C@@](O)(COC(=O)c5ccc([N+](=O)[O-])cc5)[C@H](OC(C)=O)[C@]5(CC)C=CCN6CC[C@]43[C@@H]65)C2)C1`: the IC50 in the test with A549 came to 52.3 nM; in the test with HeLa it was 169 nM.
As to `CCC1=C[C@@H]2CN(CCc3c([nH]c4ccccc34)[C@@](C(=O)OC)(c3cc4c(cc3OC)N(C)[C@H]3[C@@](O)(COC(=O)c5ccc(Cl)cc5)[C@H](OC(C)=O)[C@]5(CC)C=CCN6CC[C@]43[C@@H]65)C2)C1`, the IC50 with A549 came to 56.7 nM; with HeLa, 102 nM.
The like results for `CCC(=O)OC[C@@]1(O)[C@H](OC(C)=O)[C@]2(CC)C=CCN3CC[C@@]4(c5cc([C@@]6(C(=O)OC)C[C@@H]7C=C(CC)CN(CCc8c6[nH]c6ccccc86)C7)c(OC)cc5N(C)[C@@H]14)[C@@H]32` were, in that order, 39.1 nM and 62.1 nM.
As for `CCC1=C[C@@H]2CN(CCc3c([nH]c4ccccc34)[C@@](C(=O)OC)(c3cc4c(cc3OC)N(C)[C@H]3[C@@](O)(COC(=O)c5ccccc5)[C@H](OC(C)=O)[C@]5(CC)C=CCN6CC[C@]43[C@@H]65)C2)C1`, the figures for the IC50 in the test with A549 and in the test with HeLa were 25.4 nM and 35.6 nM, respectively.
The like results for `CCC1=C[C@@H]2CN(CCc3c([nH]c4ccccc34)[C@@](C(=O)OC)(c3cc4c(cc3OC)N(C)[C@H]3[C@@](O)(COC(C)=O)[C@H](OC(C)=O)[C@]5(CC)C=CCN6CC[C@]43[C@@H]65)C2)C1` were, in that order, 38.2 nM and 35.3 nM.
The like results for `CCC1=C[C@@H]2CN(CCc3c([nH]c4ccccc34)[C@@](C(=O)OC)(c3cc4c(cc3OC)N(C)[C@H]3[C@@](O)(COC(=O)c5ccccc5Cl)[C@H](OC(C)=O)[C@]5(CC)C=CCN6CC[C@]43[C@@H]65)C2)C1` were, in that order, 40.5 nM and 147 nM.
As for `CCC1=C[C@@H]2CN(CCc3c([nH]c4ccccc34)[C@@](C(=O)OC)(c3cc4c(cc3OC)N(C)[C@H]3[C@@](O)(COC(=O)C(C)C)[C@H](OC(C)=O)[C@]5(CC)C=CCN6CC[C@]43[C@@H]65)C2)C1`, the results for the IC50 with A549 and in the test on HeLa were 59.9 nM and 87.5 nM, respectively.
Regarding `CCC1=C[C@@H]2CN(CCc3c([nH]c4ccccc34)[C@@](C(=O)OC)(c3cc4c(cc3OC)N(C)[C@H]3[C@@](O)(COC(=O)C(C)(C)C)[C@H](OC(C)=O)[C@]5(CC)C=CCN6CC[C@]43[C@@H]65)C2)C1`, the IC50 came out at 181 nM in the test with A549 and 96 nM in the test on HeLa.
Turning to `CCC1=C[C@@H]2CN(CCc3c([nH]c4ccccc34)[C@@](C(=O)OC)(c3cc4c(cc3OC)N(C)[C@H]3[C@@](O)(COC(=O)CC(C)C)[C@H](OC(C)=O)[C@]5(CC)C=CCN6CC[C@]43[C@@H]65)C2)C1`, the results for the IC50 in the test with A549 and in the test with HeLa were 70.3 nM and 175 nM, respectively.
As for `CCCOC[C@@]1(O)[C@H](OC(C)=O)[C@]2(CC)C=CCN3CC[C@@]4(c5cc([C@@]6(C(=O)OC)C[C@@H]7C=C(CC)CN(CCc8c6[nH]c6ccccc86)C7)c(OC)cc5N(C)[C@@H]14)[C@@H]32`, the IC50 with A549 came out at 401 nM; in the test on HeLa, 398 nM.
For `CCC1=C[C@@H]2CN(CCc3c([nH]c4ccccc34)[C@@](C(=O)OC)(c3cc4c(cc3OC)N(C)[C@H]3[C@@](O)(COC(=O)c5ccc(OC)cc5)[C@H](OC(C)=O)[C@]5(CC)C=CCN6CC[C@]43[C@@H]65)C2)C1`, in that order: 29.7 nM and 151 nM.
`CCOC[C@@]1(O)[C@H](OC(C)=O)[C@]2(CC)C=CCN3CC[C@@]4(c5cc([C@@]6(C(=O)OC)C[C@@H]7C=C(CC)CN(CCc8c6[nH]c6ccccc86)C7)c(OC)cc5N(C)[C@@H]14)[C@@H]32`: the values for the IC50 with A549 and with HeLa were 98 nM and 220 nM, respectively.
In the case of `CCC1=C[C@@H]2CN(CCc3c([nH]c4ccccc34)[C@@](C(=O)OC)(c3cc4c(cc3OC)N(C)[C@H]3[C@@](O)(COC(=O)c5ccccc5OC)[C@H](OC(C)=O)[C@]5(CC)C=CCN6CC[C@]43[C@@H]65)C2)C1`, the IC50 in the test with A549 came to 14.2 nM; in the test on HeLa, 154 nM.
